Assay results published in ChEMBL document CHEMBL4382246, “Synthesis, biological evaluation, and molecular docking investigation of 3-amidoindoles as potent tubulin polymerization inhibitors” (Eur J Med Chem, 2019).

What was measured:
[1] = system: MCF7; assay: Cytotoxicity against human MCF7 cells after 72 hrs by MTT assay; assay type: functional, cell-based; conditions: MCF7, 72 h
In short: (§1)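 Lines kept in RPMI-1640 with 10% FBS. Cells were seeded at 2×10³ per well and allowed to attach for 24 h at 37 °C. Medium was then replaced with medium holding serial dilutions from 100 mM DMSO stocks, with 0.1% DMSO as negative control, for 72 h at 37 °C. […] IC50 was fitted from the concentration series as the mean ± SD of three independent experiments run in duplicate.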

[2] = system: MDA-MB-231; assay: Cytotoxicity against human MDA-MB-231 cells after 72 hrs by MTT assay; assay type: functional, cell-based; conditions: MDA-MB-231, 72 h; in short: as §1
[3] = system: BT-549; assay: Cytotoxicity against human BT549 cells after 72 hrs by MTT assay; assay type: functional, cell-based; conditions: BT-549, 72 h; in short: as §1
[4] = system: T47D; assay: Cytotoxicity against human T47D cells after 72 hrs by MTT assay; assay type: functional, cell-based; in short: as §1
[5] = system: MDA-MB-468; assay: Cytotoxicity against human MDA-MB-468 cells after 72 hrs by MTT assay; assay type: functional, cell-based; conditions: MDA-MB-468, 72 h; in short: as §1
[6] = system: Hs-578T; assay: Cytotoxicity against human Hs578T cells after 72 hrs by MTT assay; assay type: functional, cell-based; in short: as §1
[7] = target: Tubulin (Sus scrofa) (UniProt P02554+P02550); assay: Inhibition of pig brain tubulin polymerization at 10 uM by spectrophotometric analysis relative to control
In short: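 Tubulin polymerization inhibition was measured with compounds at a final concentration of 10 µM.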

[8] = system: BT-549; assay: Cell cycle arrest in human BT549 cells assessed as accumulation of cells at G0/G1 phase at 8 uM after 24 hrs by propidium iodide staining-based flow cytometric analysis (reference value: 65.28%); assay type: functional
[9] = system: BT-549; assay: Cell cycle arrest in human BT549 cells assessed as accumulation of cells at S phase at 8 uM after 24 hrs by propidium iodide staining-based flow cytometric analysis (reference value: 25.84%); assay type: functional
[10] = system: BT-549; assay: Cell cycle arrest in human BT549 cells assessed as accumulation of cells at G2/M phase at 8 uM after 24 hrs by propidium iodide staining-based flow cytometric analysis (reference value: 8.88%); assay type: functional

Chain of Tubulin (Sus scrofa) (P02550 whole entry, looked up): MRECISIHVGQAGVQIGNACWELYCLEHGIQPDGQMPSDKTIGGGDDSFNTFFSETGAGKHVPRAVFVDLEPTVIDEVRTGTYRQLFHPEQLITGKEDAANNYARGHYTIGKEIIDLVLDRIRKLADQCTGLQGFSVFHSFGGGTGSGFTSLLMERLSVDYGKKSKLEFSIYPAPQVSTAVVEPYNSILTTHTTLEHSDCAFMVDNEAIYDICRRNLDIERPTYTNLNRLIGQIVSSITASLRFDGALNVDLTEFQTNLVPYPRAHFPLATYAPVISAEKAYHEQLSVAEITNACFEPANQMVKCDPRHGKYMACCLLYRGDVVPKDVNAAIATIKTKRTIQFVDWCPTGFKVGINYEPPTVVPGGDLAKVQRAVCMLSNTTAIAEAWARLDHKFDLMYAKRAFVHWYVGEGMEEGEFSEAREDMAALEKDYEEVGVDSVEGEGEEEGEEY
Chain of Tubulin (Sus scrofa) (P02554 whole entry, looked up): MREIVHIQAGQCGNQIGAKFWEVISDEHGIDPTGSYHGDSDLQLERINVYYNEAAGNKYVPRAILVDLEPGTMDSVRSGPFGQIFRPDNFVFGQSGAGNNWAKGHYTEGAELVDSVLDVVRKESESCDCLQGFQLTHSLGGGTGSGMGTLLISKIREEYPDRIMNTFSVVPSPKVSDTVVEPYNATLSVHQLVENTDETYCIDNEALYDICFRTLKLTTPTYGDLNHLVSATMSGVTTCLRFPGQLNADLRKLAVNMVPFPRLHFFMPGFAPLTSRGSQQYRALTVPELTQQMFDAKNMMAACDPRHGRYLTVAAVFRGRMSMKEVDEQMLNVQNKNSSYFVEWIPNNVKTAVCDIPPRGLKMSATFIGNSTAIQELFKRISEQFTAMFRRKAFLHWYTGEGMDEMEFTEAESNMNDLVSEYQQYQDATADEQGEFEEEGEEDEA

SMILES | inhibition [7] [%] | IC50 [1] [µM] | IC50 [2] [µM] | IC50 [3] [µM] | IC50 [4] [µM] | IC50 [5] [µM] | IC50 [6] [µM] | Activity [8] [%] | Activity [9] [%] | Activity [10] [%]
COc1ccc(C(=O)c2[nH]c3cc(Cl)ccc3c2NC(=O)c2cc(OC)c(OC)c(OC)c2)cc1O | 30 | 32.6 | 22.2 | 7.48 | 9.28 | 23.2 | 4.35 |  |  | 
COc1cc(C(=O)Nc2c(C(=O)c3ccc(Br)cc3)[nH]c3ccccc23)cc(OC)c1OC | 37 | 7.14 | 6.47 | 10.3 | 9.55 | 7.87 | 7.52 |  |  | 
COc1ccc(/C=C\c2cc(OC)c(OC)c(OC)c2)cc1O [COMBRETASTATIN A4] |  | 0.003 | 0.00317 | 0.00171 | 0.00189 | 0.00155 | 0.00136 | 8.9 | 18.2 | 72.9
COc1cc(C(=O)Nc2c(C(=O)c3cccs3)[nH]c3ccccc23)cc(OC)c1OC |  | > 100 | > 100 | > 100 | > 100 | > 100 | 29.6 |  |  | 

Further lines, with some results ahead:

inhibition [7] [%] | SMILES | IC50 [1] [µM] | IC50 [2] [µM] | IC50 [3] [µM] | IC50 [4] [µM] | IC50 [5] [µM] | IC50 [6] [µM] | Activity [8] [%] | Activity [9] [%] | Activity [10] [%]
41 | COc1cc(C(=O)Nc2c(C(=O)c3ccccc3)[nH]c3cc(Cl)ccc23)cc(OC)c1OC | 51.8 | 32.7 | 26.9 | 45.5 | 11 | > 100 |  |  | 
36 | COc1cc(C(=O)Nc2c(C(=O)c3ccc(C)cc3)[nH]c3cc(Cl)ccc23)cc(OC)c1OC | 34.3 | 33.6 | 25.1 | 16.6 | 5.79 | 14.2 |  |  | 
20 | COc1ccc(C(=O)c2[nH]c3ccccc3c2NC(=O)c2cc(OC)c(OC)c(OC)c2)cc1 | 10.7 | 35 | 10.4 | 5.56 | 7.09 | > 100 |  |  | 
